Data: ChEMBL document CHEMBL1811853, “Design and evaluation of 3-aminopyrazolopyridinone kinase inhibitors inspired by the natural product indirubin” (Bioorg Med Chem, 2011)

What was measured:
[1] = target: T1, Mitogen-activated protein kinase 14 (Homo sapiens, UniProt Q16539); experiment: Inhibition of p38alpha at 30 uM by microfluidic mobility shift assay
Summary of the method: (§1)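 Single-concentration screen, singlicate, 30 uM final (diluted from 1 mM DMSO solutions), fluorescently tagged peptide substrate appropriate to each kinase, ATP at apparent Km for each protein. Phosphorylated and unphosphorylated peptides separated electrophoretically; conversion is the phosphorylated peak area over the sum of both peaks. No-inhibitor and no-ATP controls; H89 reference on each plate.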

[2] = target: Glycogen synthase kinase-3 beta (Homo sapiens) (UniProt P49841); experiment: Inhibition of GSK3B at 30 uM by microfluidic mobility shift assay; summary of the method: as §1
Sequence of Glycogen synthase kinase-3 beta (Homo sapiens) (P49841 whole entry, looked up): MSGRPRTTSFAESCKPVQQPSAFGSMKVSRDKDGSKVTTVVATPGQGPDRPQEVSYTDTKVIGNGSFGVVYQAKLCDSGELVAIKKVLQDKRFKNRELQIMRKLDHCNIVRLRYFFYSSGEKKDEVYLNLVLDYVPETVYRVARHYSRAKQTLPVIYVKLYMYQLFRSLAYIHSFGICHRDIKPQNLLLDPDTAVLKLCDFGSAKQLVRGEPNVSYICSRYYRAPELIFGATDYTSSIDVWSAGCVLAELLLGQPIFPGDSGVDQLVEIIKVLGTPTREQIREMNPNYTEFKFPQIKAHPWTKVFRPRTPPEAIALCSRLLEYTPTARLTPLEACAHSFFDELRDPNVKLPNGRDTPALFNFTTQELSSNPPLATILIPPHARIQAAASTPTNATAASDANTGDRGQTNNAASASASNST

[3] = target: T2, Tyrosine-protein kinase Lyn (Homo sapiens, UniProt P07948); experiment: Inhibition of LYN by microfluidic mobility shift assay
Summary of the method: (§2)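 IC50 determined in the mobility shift format: a fluorescently tagged peptide substrate appropriate to each kinase, ATP at its apparent Km for each protein, and electrophoretic separation of phospho and unphosphorylated peptide. Percent conversion is the ratio of the phosphopeptide peak area to the total peak area. Controls were no inhibitor and no ATP.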

[4] = target: Ribosomal protein S6 kinase alpha-1 (Homo sapiens) (UniProt Q15418); experiment: Inhibition of RSK1 at 30 uM by microfluidic mobility shift assay; summary of the method: as §1
[5] = target: Mitogen-activated protein kinase 3 (Homo sapiens) (UniProt P27361); experiment: Inhibition of ERK1 at 30 uM by microfluidic mobility shift assay; summary of the method: as §1
[6] = target: T3, Proto-oncogene tyrosine-protein kinase Src (Homo sapiens, UniProt P12931); experiment: Inhibition of SRC at 30 uM by microfluidic mobility shift assay; summary of the method: as §1
T3 sequence (P12931 2-536 limits assumed): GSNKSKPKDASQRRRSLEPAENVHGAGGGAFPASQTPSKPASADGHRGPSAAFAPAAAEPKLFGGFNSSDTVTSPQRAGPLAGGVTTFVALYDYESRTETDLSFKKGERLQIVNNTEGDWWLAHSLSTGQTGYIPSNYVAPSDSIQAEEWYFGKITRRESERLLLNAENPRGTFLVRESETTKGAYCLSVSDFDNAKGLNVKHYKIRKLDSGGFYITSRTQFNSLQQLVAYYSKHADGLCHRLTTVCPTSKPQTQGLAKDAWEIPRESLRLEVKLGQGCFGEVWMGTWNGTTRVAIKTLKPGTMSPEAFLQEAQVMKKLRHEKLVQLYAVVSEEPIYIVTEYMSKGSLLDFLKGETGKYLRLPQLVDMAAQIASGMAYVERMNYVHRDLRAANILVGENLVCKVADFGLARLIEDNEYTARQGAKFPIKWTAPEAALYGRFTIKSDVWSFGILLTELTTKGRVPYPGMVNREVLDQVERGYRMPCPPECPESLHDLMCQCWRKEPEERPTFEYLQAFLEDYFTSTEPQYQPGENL

[7] = target: T4, MAP kinase-activated protein kinase 5 (Homo sapiens) (UniProt Q8IW41); experiment: Inhibition of PRAK1 at 30 uM by microfluidic mobility shift assay; summary of the method: as §1
T4 sequence (whole entry): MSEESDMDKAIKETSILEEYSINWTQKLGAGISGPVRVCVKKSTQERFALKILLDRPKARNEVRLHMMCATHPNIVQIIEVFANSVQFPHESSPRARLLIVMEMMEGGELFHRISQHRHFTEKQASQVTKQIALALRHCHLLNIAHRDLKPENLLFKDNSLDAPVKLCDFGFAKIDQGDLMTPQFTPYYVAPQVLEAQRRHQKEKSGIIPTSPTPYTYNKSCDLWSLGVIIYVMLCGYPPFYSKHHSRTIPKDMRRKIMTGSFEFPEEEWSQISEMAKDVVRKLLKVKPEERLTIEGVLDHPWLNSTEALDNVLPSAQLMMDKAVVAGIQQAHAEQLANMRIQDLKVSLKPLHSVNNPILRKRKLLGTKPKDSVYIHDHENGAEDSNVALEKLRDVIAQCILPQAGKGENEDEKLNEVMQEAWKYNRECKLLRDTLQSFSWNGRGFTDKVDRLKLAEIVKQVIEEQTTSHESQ

[8] = target: T3, Proto-oncogene tyrosine-protein kinase Src; experiment: Inhibition of SRC by microfluidic mobility shift assay; summary of the method: as §2
[9] = target: Insulin receptor (Homo sapiens) (UniProt P06213); experiment: Inhibition of INSR at 30 uM by microfluidic mobility shift assay; summary of the method: as §1
[10] = target: T5, Tyrosine-protein kinase Fyn (Homo sapiens, UniProt P06241); experiment: Inhibition of FYN at 30 uM by microfluidic mobility shift assay; summary of the method: as §1
[11] = target: MAP kinase-activated protein kinase 2 (Homo sapiens, UniProt P49137); experiment: Inhibition of MAPKAPK2 at 30 uM by microfluidic mobility shift assay; summary of the method: as §1
[12] = target: T6, Tyrosine-protein kinase Lck (Homo sapiens, UniProt P06239); experiment: Inhibition of LCK at 30 uM by microfluidic mobility shift assay; summary of the method: as §1
Target sequence in this assay (P06239 2-509 limits assumed): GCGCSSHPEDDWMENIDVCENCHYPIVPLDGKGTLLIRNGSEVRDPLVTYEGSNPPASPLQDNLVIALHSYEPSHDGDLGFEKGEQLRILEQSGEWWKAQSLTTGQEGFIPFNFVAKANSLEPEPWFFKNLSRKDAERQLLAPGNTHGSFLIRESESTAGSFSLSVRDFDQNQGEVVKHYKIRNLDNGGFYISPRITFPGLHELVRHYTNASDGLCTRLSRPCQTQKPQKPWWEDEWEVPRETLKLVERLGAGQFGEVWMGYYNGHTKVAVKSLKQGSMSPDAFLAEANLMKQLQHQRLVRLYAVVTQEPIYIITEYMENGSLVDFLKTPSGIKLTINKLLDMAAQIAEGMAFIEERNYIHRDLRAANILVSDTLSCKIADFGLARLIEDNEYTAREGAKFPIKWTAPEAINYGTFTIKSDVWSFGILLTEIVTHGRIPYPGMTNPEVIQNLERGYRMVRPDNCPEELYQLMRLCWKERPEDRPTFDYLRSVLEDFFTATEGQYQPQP

[13] = target: T2, Tyrosine-protein kinase Lyn; experiment: Inhibition of LYN at 30 uM by microfluidic mobility shift assay; summary of the method: as §1
[14] = target: T5, Tyrosine-protein kinase Fyn; experiment: Inhibition of FYN by microfluidic mobility shift assay; summary of the method: as §2
Target sequence in this assay (P06241 whole entry): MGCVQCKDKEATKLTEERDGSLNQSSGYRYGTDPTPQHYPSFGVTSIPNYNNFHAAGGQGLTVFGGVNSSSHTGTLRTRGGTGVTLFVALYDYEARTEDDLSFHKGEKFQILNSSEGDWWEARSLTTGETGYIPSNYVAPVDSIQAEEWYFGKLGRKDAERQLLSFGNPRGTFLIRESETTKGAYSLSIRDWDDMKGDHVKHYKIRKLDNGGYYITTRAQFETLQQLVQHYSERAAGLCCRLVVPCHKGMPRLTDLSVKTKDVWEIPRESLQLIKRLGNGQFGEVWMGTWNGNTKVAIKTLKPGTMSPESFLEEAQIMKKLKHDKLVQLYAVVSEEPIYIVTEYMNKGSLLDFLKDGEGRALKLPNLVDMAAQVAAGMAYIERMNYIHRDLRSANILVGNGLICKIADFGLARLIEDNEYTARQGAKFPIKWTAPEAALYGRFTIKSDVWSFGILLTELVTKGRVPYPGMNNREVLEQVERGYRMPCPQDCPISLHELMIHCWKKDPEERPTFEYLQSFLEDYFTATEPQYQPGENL

[15] = target: T7, Aurora kinase A (Homo sapiens) (UniProt O14965); experiment: Inhibition of AurA at 30 uM by microfluidic mobility shift assay; summary of the method: as §1
T7 sequence (whole entry): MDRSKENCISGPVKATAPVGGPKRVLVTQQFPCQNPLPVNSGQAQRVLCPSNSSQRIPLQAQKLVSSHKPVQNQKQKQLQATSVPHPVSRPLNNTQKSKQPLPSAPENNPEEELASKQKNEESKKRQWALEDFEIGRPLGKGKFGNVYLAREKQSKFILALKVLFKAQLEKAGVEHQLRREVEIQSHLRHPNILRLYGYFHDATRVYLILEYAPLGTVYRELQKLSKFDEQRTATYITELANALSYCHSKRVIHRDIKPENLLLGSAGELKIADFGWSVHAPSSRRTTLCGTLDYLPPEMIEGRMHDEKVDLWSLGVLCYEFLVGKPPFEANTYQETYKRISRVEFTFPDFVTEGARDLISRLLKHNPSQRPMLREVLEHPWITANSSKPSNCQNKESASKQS

[16] = Inhibition of PKA at 30 uM by microfluidic mobility shift assay; summary of the method: as §1
[17] = Aqueous solubility of the compound by HPLC analysis; type: physicochemical; conditions: water
Summary of the method: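 Solubility determined by HPLC measurement of the concentration in saturated aqueous solutions of the compounds.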

[18] = target: Serine/threonine-protein kinase Chk2 (Homo sapiens, UniProt O96017); experiment: Inhibition of CHK2 at 30 uM by microfluidic mobility shift assay; summary of the method: as §1
[19] = target: T8, Tyrosine-protein kinase ABL1 (Homo sapiens, UniProt P00519); experiment: Inhibition of ABL by microfluidic mobility shift assay; summary of the method: as §2
T8 sequence (P00519 whole entry): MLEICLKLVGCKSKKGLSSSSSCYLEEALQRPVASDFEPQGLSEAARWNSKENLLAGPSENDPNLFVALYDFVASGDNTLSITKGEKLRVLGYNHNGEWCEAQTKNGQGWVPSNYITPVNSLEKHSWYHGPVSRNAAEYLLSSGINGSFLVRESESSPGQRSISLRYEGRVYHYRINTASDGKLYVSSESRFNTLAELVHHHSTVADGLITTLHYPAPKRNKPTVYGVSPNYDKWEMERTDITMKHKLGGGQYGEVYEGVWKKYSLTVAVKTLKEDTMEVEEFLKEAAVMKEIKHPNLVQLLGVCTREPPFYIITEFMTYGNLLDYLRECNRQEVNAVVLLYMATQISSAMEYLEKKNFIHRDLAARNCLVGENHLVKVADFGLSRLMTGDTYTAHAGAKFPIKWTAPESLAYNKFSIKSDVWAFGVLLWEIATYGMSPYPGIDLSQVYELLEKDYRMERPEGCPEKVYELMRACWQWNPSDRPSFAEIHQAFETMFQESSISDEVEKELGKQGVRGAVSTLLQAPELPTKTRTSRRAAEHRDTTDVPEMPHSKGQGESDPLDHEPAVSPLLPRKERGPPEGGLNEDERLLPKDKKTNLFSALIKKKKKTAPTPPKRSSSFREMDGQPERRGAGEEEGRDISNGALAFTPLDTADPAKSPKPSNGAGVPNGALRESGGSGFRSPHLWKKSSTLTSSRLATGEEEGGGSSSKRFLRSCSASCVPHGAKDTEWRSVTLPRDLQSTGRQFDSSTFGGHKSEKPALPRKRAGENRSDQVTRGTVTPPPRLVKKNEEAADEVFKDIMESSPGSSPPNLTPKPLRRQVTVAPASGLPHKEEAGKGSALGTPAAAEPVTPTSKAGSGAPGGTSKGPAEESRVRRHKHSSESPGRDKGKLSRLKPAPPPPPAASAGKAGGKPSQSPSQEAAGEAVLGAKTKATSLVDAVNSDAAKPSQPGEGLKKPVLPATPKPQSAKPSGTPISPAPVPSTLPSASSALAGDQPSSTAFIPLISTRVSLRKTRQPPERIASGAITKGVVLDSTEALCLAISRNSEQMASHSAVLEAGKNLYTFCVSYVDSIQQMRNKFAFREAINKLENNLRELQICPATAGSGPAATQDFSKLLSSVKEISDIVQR

MCF7 = experiment: Growth inhibition of human MCF7 cells at 0.039 uM; type: functional; conditions: read-out: GI
[20] = target: RAC-alpha serine/threonine-protein kinase (Homo sapiens) (UniProt P31749); experiment: Inhibition of AKT1 at 30 uM by microfluidic mobility shift assay; summary of the method: as §1
Sequence of RAC-alpha serine/threonine-protein kinase (Homo sapiens) (P31749 whole entry): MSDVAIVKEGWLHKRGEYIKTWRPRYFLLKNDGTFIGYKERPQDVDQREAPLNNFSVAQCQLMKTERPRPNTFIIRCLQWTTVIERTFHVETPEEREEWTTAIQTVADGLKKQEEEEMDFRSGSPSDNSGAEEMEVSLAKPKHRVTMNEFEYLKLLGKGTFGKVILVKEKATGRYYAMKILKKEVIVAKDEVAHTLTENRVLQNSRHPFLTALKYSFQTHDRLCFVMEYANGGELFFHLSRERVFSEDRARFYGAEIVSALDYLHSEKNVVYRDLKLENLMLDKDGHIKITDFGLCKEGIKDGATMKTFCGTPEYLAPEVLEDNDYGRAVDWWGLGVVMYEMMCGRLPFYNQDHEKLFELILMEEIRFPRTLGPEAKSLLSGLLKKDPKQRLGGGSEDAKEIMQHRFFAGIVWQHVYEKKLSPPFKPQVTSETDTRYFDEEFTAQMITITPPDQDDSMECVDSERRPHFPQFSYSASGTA

[21] = target: T6, Tyrosine-protein kinase Lck; experiment: Inhibition of LCK by microfluidic mobility shift assay; summary of the method: as §2
Target sequence in this assay (P06239 whole entry): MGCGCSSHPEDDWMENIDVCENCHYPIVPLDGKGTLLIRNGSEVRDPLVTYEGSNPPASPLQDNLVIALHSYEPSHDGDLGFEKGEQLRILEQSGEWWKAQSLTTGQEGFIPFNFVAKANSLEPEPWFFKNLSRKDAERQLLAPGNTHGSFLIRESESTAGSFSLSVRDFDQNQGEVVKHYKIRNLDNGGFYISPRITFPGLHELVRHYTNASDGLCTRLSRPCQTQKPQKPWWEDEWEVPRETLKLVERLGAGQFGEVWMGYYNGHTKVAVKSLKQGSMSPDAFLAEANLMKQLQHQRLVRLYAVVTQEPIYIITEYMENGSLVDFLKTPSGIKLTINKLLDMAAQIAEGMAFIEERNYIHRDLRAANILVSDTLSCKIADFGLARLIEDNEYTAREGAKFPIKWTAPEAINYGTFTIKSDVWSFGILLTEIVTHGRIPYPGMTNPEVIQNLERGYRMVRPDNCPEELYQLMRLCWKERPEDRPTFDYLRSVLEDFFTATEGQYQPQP

[22] = target: RAC-beta serine/threonine-protein kinase (Homo sapiens) (UniProt P31751); experiment: Inhibition of AKT2 at 30 uM by microfluidic mobility shift assay; summary of the method: as §1
Sequence of RAC-beta serine/threonine-protein kinase (Homo sapiens) (P31751 whole entry): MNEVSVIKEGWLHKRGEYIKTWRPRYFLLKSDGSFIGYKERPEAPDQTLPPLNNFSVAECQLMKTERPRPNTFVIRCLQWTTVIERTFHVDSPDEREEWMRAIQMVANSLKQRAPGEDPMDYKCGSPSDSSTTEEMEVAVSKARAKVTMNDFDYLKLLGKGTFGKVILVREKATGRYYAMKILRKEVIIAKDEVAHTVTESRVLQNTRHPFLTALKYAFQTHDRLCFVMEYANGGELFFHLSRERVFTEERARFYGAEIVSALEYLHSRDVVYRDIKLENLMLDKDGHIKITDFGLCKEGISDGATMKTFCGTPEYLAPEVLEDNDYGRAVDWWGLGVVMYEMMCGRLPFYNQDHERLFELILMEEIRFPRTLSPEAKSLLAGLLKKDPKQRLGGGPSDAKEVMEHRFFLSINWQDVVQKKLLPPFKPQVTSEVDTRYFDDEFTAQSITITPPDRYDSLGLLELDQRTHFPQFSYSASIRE

[23] = target: T1, Mitogen-activated protein kinase 14; experiment: Inhibition of p38alpha by microfluidic mobility shift assay; summary of the method: as §2
[24] = target: T9, Serine/threonine-protein kinase D2 (Homo sapiens) (UniProt Q9BZL6); experiment: Inhibition of PKD2 at 30 uM by microfluidic mobility shift assay; summary of the method: as §1
T9 sequence (whole entry): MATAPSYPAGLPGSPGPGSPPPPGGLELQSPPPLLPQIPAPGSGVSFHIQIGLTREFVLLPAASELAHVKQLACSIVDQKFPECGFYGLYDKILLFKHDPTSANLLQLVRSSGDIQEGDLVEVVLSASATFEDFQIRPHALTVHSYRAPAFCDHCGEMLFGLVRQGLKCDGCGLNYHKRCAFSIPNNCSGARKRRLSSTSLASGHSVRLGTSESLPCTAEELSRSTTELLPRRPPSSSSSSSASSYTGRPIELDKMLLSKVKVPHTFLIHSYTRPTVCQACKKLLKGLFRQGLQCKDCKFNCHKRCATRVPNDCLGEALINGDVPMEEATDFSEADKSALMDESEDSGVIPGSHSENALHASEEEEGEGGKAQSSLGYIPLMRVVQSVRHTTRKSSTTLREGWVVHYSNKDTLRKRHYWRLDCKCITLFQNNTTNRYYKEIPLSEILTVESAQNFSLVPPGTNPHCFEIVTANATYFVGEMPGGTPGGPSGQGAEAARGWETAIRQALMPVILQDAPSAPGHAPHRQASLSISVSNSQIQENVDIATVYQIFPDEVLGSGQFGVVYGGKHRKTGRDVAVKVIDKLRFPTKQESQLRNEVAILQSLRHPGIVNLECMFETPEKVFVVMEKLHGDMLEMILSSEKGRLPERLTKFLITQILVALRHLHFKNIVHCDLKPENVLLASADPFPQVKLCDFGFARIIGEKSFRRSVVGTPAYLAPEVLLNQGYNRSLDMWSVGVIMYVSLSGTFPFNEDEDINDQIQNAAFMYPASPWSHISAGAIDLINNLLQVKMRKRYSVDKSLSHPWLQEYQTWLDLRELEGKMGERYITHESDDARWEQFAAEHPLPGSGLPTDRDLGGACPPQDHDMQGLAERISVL

[25] = target: T8, Tyrosine-protein kinase ABL1; experiment: Inhibition of ABL at 30 uM by microfluidic mobility shift assay; summary of the method: as §1
[26] = target: Ribosomal protein S6 kinase alpha-5 (Homo sapiens) (UniProt O75582); experiment: Inhibition of MSK1 at 30 uM by microfluidic mobility shift assay; summary of the method: as §1
[27] = target: Mitogen-activated protein kinase 1 (Homo sapiens) (UniProt P28482); experiment: Inhibition of ERK2 at 30 uM by microfluidic mobility shift assay; summary of the method: as §1

T1 sequence (Q16539 whole entry): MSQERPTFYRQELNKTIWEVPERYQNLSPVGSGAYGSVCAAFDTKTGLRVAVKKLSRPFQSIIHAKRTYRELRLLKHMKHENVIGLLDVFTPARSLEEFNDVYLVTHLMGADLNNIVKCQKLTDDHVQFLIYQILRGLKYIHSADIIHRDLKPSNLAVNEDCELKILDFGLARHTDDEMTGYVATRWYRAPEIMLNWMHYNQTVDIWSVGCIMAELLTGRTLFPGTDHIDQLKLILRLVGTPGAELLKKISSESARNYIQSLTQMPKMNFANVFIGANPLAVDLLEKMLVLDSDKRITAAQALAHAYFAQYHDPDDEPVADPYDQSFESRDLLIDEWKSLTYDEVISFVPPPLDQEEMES

SMILES: Nc1c2c(=O)[nH]c(-c3ccccc3)cc2nn1-c1ccccc1
- inhibition [1]: 79%
- inhibition [2]: 29%
- IC50 [3]: 1400 nM
- inhibition [4]: 38%
- inhibition [5]: 20%
- inhibition [6]: 98%
- inhibition [7]: 22%
- IC50 [8]: 870 nM
- inhibition [9]: 2%
- inhibition [10]: 96%
- inhibition [11]: 2%
- inhibition [12]: 90%
- inhibition [13]: 96%
- IC50 [14]: 1300 nM
- inhibition [15]: 61%
- inhibition [16]: -10%
- solubility [17]: < 1 µg/mL
- inhibition [18]: -8%
- IC50 [19]: 1500 nM
- inhibition of growth at 0.039 µM (MCF7): 35%
- inhibition [20]: -2%
- IC50 [21]: 4800 nM
- inhibition [22]: -1%
- IC50 [23]: 8700 nM
- inhibition [24]: 23%
- inhibition [25]: 96%
- inhibition [26]: 13%
- inhibition [27]: 12%
